Screening data: PubChem, several laboratories
UCH37 inh: blocks the human deubiquitinase UCH37. AID 588478. inhibition, % (test concentration not listed). 330,000 compounds, 0.33% hits. Q9Y5K5. purified proteasome/UCH37, Ub-AMC cleavage fluorescence;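 active means mean inhibition over replicate wells above about 20%, limit read from the data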
Target sequence (Q9Y5K5 whole entry, looked up): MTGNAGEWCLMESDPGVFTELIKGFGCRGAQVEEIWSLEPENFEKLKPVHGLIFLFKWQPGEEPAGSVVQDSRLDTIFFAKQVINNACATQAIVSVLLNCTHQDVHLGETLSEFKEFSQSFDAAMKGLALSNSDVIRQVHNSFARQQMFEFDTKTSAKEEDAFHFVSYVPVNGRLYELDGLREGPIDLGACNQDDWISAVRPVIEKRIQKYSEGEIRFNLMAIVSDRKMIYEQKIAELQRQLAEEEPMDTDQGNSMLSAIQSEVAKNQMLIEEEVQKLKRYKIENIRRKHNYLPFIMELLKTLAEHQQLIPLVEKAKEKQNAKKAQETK
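Material: Human UCH37 enzyme supplied as purified proteasome complex | Schedule: 30 min compound-proteasome preincubation then 25 min substrate reaction, room temperature | Detection: AMC fluorescence from Ub-AMC cleavage, excitation 355 nm, emission 460 nm | Benchmarks: Wells without proteasome as full block, compound-free enzyme plus substrate as uninhibited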
B2AR ag: human beta-2 adrenergic receptor agonism by FAP | P07550 | Am2.2-beta2AR cells, FAP receptor internalization, flow cytometry | response, % (concentration not given with the values) | 340,000 compounds, 0.43% hits | AID 504454;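 active means response above a set limit, near 3 SD of response in nonfluorescent compounds, cut at about 42% in these data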
HKDC1 inh: HKDC1 (human) hexokinase inhibition; inhibition, % at 20 µM; AID 493160; 340,000 compounds, 0.16% hits; recombinant HKDC1, G6PDH/diaphorase resazurin coupled fluorescence; Q2TB90;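 active means inhibition above about 35% when tested at 20 µM, limit read from the data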
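Incubation: 90 min at room temperature in dark / Material: recombinant HKDC1 (HK5) hexokinase enzyme, produced in-house / Quantity: enzyme 5 µg/mL final / Compound: one dose of 20 µM, 1% DMSO / Reagent: glucose and ATP substrates / Buffer or medium: Tris pH 8.0 buffer with MgCl2, Tween-20, BSA, BME / Technique: resorufin fluorescence at 613 nm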
PfG6PD inh: PfG6PD (Plasmodium falciparum) enzyme inhibition; 350,000 compounds, 0.78% hits; PfGluPho enzyme, NADPH resazurin-diaphorase fluorescence; AID 504690; inhibition, % at 20 µM;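 active means inhibition reaching at least a set limit at 20 µM in the primary screen, cut at about 59% in these data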
Cardio protect: protects H9c2 cardiomyocytes from peroxide injury. H2O2 injury protection, ATPLite, 2 h. protection from H2O2 cell death, % at 20 µM. 360,000 compounds, 0.63% hits;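 active means compounds giving at least 50% protection of heart cells from peroxide-induced death in the single-dose screen, raw or plate-pattern-corrected value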
aDG glyco act: increases alpha dystroglycan glycosylation; Pro5-aDG cells, alpha-DG glycosylation AlphaScreen (IIH6); 0% Pro5, 100% B10-LARGE cell signal; activation, % at 10 µM; 360,000 compounds, 0.22% hits;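 active means activation of at least 8% versus controls, or a plate z-score of at least 8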;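 further: Pro5 are CHO cells carrying HIG-tagged alpha-DG that lacks glycosylation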
Hits are given with their value; 0 = inactive; - = no result shown. In the library only some 2.1% were active in any assay of this set; here they are far more common.

SMILES	UCH37 inh	B2AR ag	HKDC1 inh	PfG6PD inh	Cardio protect	aDG glyco act
O=C(COC(=O)c1cc(-c2cccnc2)nc2ccccc12)Nc1ccc(F)cc1F	0	0	0	0	71	0
CCOC(=O)C1=C(C)N=c2sc(=Cc3ccc(OCC(=O)O)cc3)c(=O)n2C1c1ccc(F)cc1 (stereo not given)	0	-	-	-	-	-
Cc1cccc(CN2C(=O)c3ccccc3Sc3ccc(C(=O)O)cc32)c1	0	0	0	0	0	0
Cc1cc([N+](=O)[O-])ccc1-c1ccc(C2Nc3ccccc3C(=O)N2O)o1 (stereo not given)	0	0	0	0	63.0	0
COC(=O)NN=Cc1ccc(-c2ccccc2Cl)o1	0	-	-	-	-	-
O=C(N/N=C/c1ccccn1)c1cc(C2CC2)nc2ccccc12	-	0	0	0	55	0
O=C(/C=C/c1ccco1)NC(=S)Nc1ccc(N2CCCC2)cc1	0	44	0	0	0	0
COc1cc(C=Nn2c(C)nnc2C)cc(OC)c1OC	0	-	-	-	-	-
O=C(COc1ccccc1Cl)Nc1cnn(Cc2ccccc2)c1	0	0	0	0	0	0
Cc1ccccc1Oc1nc(-c2ccccn2)nc2ccccc12	0	0	0	0	0	2.1
COc1ccc(CCN2C(=O)CSC2=NNC(=O)c2ccc(C(C)(C)C)cc2)cc1OC	0	-	-	-	-	-
COc1ccc(C(=O)/C(C#N)=N/Nc2ccc([N+](=O)[O-])cc2)cc1	-	46.5	0	0	0	0
O=C(NC1CCCCC1)C(c1ccc2ncccc2c1)N(Cc1ccco1)C(=O)c1ccc2c(c1)OCCO2 (stereo not given)	0	0	0	0	55.8	0
COc1ccc(NC(=O)COC(=O)c2cc3c(s2)CCC3)cc1	0	0	0	0	0	9.7
CS/C(=N\S(=O)(=O)c1ccccc1)c1ccccc1	-	0	0	0	56	0
COc1ccc(/C=C/C(=O)OCC(=O)N2CC(=O)Nc3ccccc32)cc1	0	0	0	0	0	0
CC12CN3CCN(CC(C3)C1=NNC(=O)Nc1ccccc1)C2	0	-	-	-	-	-
Cn1cc(C(=O)c2ccc(Cl)cc2Cl)cc1C(=O)N/N=C(\N)COc1ccc(Cl)cc1	-	90	0	0	96	0
O=C1C(Cl)=C(NS(=O)(=O)c2ccc([N+](=O)[O-])cc2)C(=O)c2ccccc21	24	0	0	0	0	0
COc1ccc(CNCCC(c2ccccc2)c2ccc(OC(C)C)cc2)cc1OC (stereo not given)	0	0	0	0	0	0
Cn1c(O)c(C=Nc2ccc(N3CCOCC3)cc2)c(=O)n(C)c1=S	33.7	0	0	0	0	0
CCc1nc2oc3ccccc3c(=O)c2c(=O)n1Cc1ccccc1	0	0	0	0	0	0
CS(=O)(=O)Nc1cccc(NC(=O)c2cccc3c(-c4cccc(C(N)=O)c4)coc23)c1	-	-	-	-	54	0
CCCCCOc1ccc(Br)cc1/C(C)=N/NC1=NCCN1	-	43.7	0	0	0	0
Cc1cccnc1CN1CCN(C(=O)CCc2nnc(CCc3ccccc3)o2)CC1	0	0	0	0	0	0
SMILES	UCH37 inh	B2AR ag	HKDC1 inh	PfG6PD inh	Cardio protect	aDG glyco act
Cc1nn(C)c(C(=O)NN=Cc2ccc(Br)cc2)c1Cl	0	-	-	-	-	-
Cc1csc2nc(COC(=O)CNC(=O)c3ccc(Cl)cc3)cc(=O)n12	0	0	0	0	0	0
c1ccc(CN2CCN(CCCNc3ccc4nnc(-c5ccccc5)n4n3)CC2)cc1	0	0	0	0	79	0
S=C(NCCc1ccccc1)NN=Cc1ccccc1Cl	0	-	-	-	-	-
COc1ccc(NC(=O)c2cccc(N3C(=O)c4ccc(C(=O)Nc5ccc(OC)c(O)c5)cc4C3=O)c2)cc1O	0	0	0	0	0	0
Cc1ccc(C)c(NC(=O)CCC(=O)N/N=C/c2cc([N+](=O)[O-])ccc2O)c1	-	65	0	0	64	0
Cc1cc(F)ccc1S(=O)(=O)N(C(=O)c1ccncc1)c1ccc(OC(=O)c2ccncc2)cc1	0	0	0	0	0	0
Cn1nc(-c2ccc(Cl)cc2)nc2c(=O)n(C)c(=O)nc1-2	92	-	-	-	-	-
COc1ccc(OC)c(C=NN(C)c2ccccc2)c1	0	-	-	-	-	-
C#CCOCCOCCOCCNc1nc(N2CCN(C(=O)CCCCCCCCCCNC(=O)[C@H](CCCCN)n3cc(C)nn3)CC2)nc(N2CCN(C(=O)CCCCCCCCCCNC(=O)[C@H](CCCN=C(N)N)n3cc(C[C@@H](C)CC)nn3)CC2)n1	-	-	0	60	-	-
COc1ccc2oc(C(=O)Nc3ccc(N4CCOCC4)cc3)c(C)c2c1	0	0	0	0	56	0
O=C(COC(=O)c1ccc(O)cc1)NC(=O)NCc1ccccc1	0	0	0	0	0	0
Cc1cc(C)n2nc(C(=O)NN=Cc3ccccc3C)nc2n1	0	-	-	-	-	-
COC1=C(C)C(=O)C2=C(C1=O)C1C3CC4=C(C(=O)C(OC)=C(C)C4=O)C(CNC(=O)C(C)=O)N3C(C#N)C(C2)N1C (stereo not given)	-	0	60.5	119.8	0	0
O=C(C[n+]1ccccc1)NN=Cc1ccc(O)cc1	0	-	-	-	-	-
O=C(CSCc1ccc(Cl)cc1)NN=Cc1ccco1	0	-	-	-	-	-
C#CCOCCOCCOCCNc1nc(N2CCN(C(=O)CCCCCCCCCCNC(=O)[C@H](CCCCN)n3cc(C[C@@H](C)CC)nn3)CC2)nc(N2CCN(C(=O)CCCCCCCCCCNC(=O)[C@H](CCCN=C(N)N)n3cc(C[C@@H](C)CC)nn3)CC2)n1	-	42	0	0	0	0
Cc1cc(C(=O)CSc2nnc(-c3cccc(F)c3)n2N)c(C)n1Cc1ccc2c(c1)OCO2	0	81.9	0	0	0	0
COc1cc(C=NNc2ccccn2)ccc1O	0	-	-	-	-	-
CC(=NNC(=O)c1ccncc1)C12CC3CC(CC(C3)C1)C2	0	-	-	-	-	-
N#Cc1ccc(C#Cc2ccc3oc4ccccc4c(=O)c3c2)cc1	0	0	0	0	0	0
Cc1cc(C(=O)c2ccc(C(C)(C)C)cc2)c(NC(=O)CCl)s1	0	96.0	0	0	0	0
COc1cc(/C=N/NC(=O)c2ccc(CSc3nc4ccccc4[nH]3)cc2)ccc1O	-	0	0	0	52	0
O=S(=O)(N=Cc1ccccc1O)c1cccs1	0	-	-	-	-	-
Fc1cc2ncn(Cc3ccccc3)c2cc1F	25	0	0	0	0	0
SMILES	UCH37 inh	B2AR ag	HKDC1 inh	PfG6PD inh	Cardio protect	aDG glyco act
COc1ccccc1NC(=O)c1cc2c(CO)cnc(C)c2oc1=Nc1cccc(C(N)=O)c1	0	57.9	0	0	0	0
O=c1c2cccc3c2c(nn1CN1CCOCC1)-c1ccccc1-3	0	0	0	0	75	0
O=C(CON=C1CCCc2nonc21)Nc1ccccc1Cl	0	-	-	-	-	-
CCCCNC(=O)C(C#N)=c1sc(=Cc2ccccc2OC(F)F)c(=O)n1CCCOC	0	-	-	-	-	-
O=C(NN=Cc1cccnc1)c1cc2ccccc2o1	0	-	-	-	-	-
Brc1cc2c(cc1/C=N/Nc1nc(N3CCCC3)nc(N3CCOCC3)n1)OCO2	-	0	0	0	63	0
COc1cccc(Nc2nc3ccccc3n3cnnc23)c1	0	0	0	0	86	0
